Data on 17 compounds can be found in ChEMBL document CHEMBL1121626, “Quantitative structure-activity relationships for N-[N',N'-disubstituted-amino)acetyl]arylamines for local anesthetic activity and acute toxicity” (J Med Chem, 1980).

Activity calls are given as the source filed them. No cut-off for these calls is given here.

Data set [1] is described as follows: Partition coefficient (logP) (cyclohexane). It counts as physicochemical. As to conditions: cyclohexane/water. In short, it runs like this: (§1)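 Partition coefficients were measured by Brändström's titrimetric method at 25 °C in 1-octanol/water or cyclohexane/water. Amine hydrochloride in aqueous solution pre-saturated with the solvent was one-fifth neutralized with NaOH, then solvent was added. The pH was held at its original value by automatic alkali addition until equilibrium. Each value is the mean of eight determinations, reported with 95% confidence intervals.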

Data set [2] relates to Oryctolagus cuniculus. The experiment in a line: Compound was evaluated for anesthetic dose (pAD = log 1/AD; AD = anesthetic dose).
Data set [3] is filed under the species Mus musculus. The experiment in a line: Antiarrhythmic activity (arrhythmy induced by HCCl3 in mice) measured as its effect on ventricular fibrillation; No effect. The settings on record: Heart. The data set is classed as functional, organism-based.
Data set [4] is described as follows: Intravenous lethal dose of the compound. The data set is classed as ADME, organism-based. As to conditions: mouse, in vivo. In outline: (§2)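 Mice, groups of 10 randomized animals; aqueous drug solution given intravenously at 0.2 mL/20 g body weight. Percentage dead scored 5 days after start of experiment; LD50 derived by the usual statistical method, reported with 95% confidence interval.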

Data set [5] is described as follows: Partition coefficient (logP). It counts as physicochemical. The settings on record: octanol/water. In outline:
as §1

Data set [6] has as its system Oryctolagus cuniculus. The experiment in a line: Anaesthetic activity measured as anaesthetic dose (AD) required to nullify the rabbit corneal reflex after 5 min. It counts as functional, Cornea. In outline:
(§3)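 Aqueous drug solution, 0.25 mL, applied to rabbit cornea for 1 min, then wiped off. 100 regular mechanical stimulations were given. The minimal active dose is the concentration that abolished the corneal reflex at 5 min. Testing was repeated until 10 concordant results were obtained, with experimental error no more than 10%.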

For data set [7], the system named is Mus musculus. The experiment in a line: Compound was evaluated for lethal dose (pLD50 = log1/LD50 in mol/kg.). It counts as toxicity, organism-based. As to conditions: in vivo. In short, it runs like this:
as §2

Data set [8] is described as follows: Dissociation constant was observed. It counts as physicochemical. In outline:
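Values for water-insoluble compounds were obtained by extrapolation. Two values were derived indirectly from P = P'(1 + 10^(pKa − pH)), using P' measured at pH 12 and 7.34, or at pH 7.2 and 6.0.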

The nature of data set [9]: Compound was evaluated for the apparent partition coefficient at pH 7.4. It counts as physicochemical. As to conditions: octanol/water. In outline: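 Apparent partition coefficient at pH 7.4 was calculated from the octanol/water log P and pKa using P = P'(1 + 10^(pKa − pH)).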
Data set [10] relates to Mus musculus. The experiment in a line: Delay of respiratory arrest was observed at 5 mg/kg ip in mice in antiarrhythmic assay. It counts as functional, Heart. As to conditions: route intraperitoneal.
Data set [11] concerns Oryctolagus cuniculus. Briefly: Anaesthetic activity measured as anaesthetic dose (AD) required to nullify the rabbit corneal reflex after 5 min;d = Irritant. As to conditions: Cornea. It counts as functional, organism-based. In outline:
as §3

In data set [12] the test system is Mus musculus. Briefly: Delay of respiratory arrest was observed at 10 mg/kg ip in mice in antiarrhythmic assay. It counts as functional, Heart. As to conditions: route intraperitoneal.

Usually logP stands for a log measure of how a compound divides between an organic and an aqueous phase. As usually defined, the LD50 is the dose expected to kill half of the subjects tested. Low values mean greater toxicity, high ones lower toxicity. The term pKa denotes the pH at which an ionisable group is half protonated. Low values mean a group that gives up its proton readily, high ones a group that holds its proton tightly. One may read the logD as lipophilicity at a set pH, counting ionised and neutral species.

As to `CCN(CC)CC(=O)NC1c2ccccc2CCc2ccccc21.Cl`, the values for the logP in data set [1] and in data set [5] were 4.153 and 4.41, respectively. This compound registered a pAD in data set [2] of 1.25. Further, the outcome in data set [3] was inactive. In [4], the LD50 turned out to be 139 µmol/kg. In addition, the AD in data set [6] is 20.9 mM. The pLD50 in data set [7] amounted to 3.86.

As for `CCCCCN(CCCCC)CC(=O)NCc1ccccc1.Cl`, the log partition coefficient (logP) in [1] turned out to be 5.259; in data set [5], 5.19. The pAD in data set [2] is listed as 1.53. In addition, the outcome in data set [3] was inactive. Moreover, the AD in data set [6] was determined as 29.3 mM.

In the case of `O=C(CN1CCCC1)NCc1ccccc1`, in [8], the pKa was 8.27. In addition, the logD in [9] was 0.769. The logP is 0.156 in data set [1] and 1.69 in data set [5]. This compound also registered a pAD in data set [2] of 0.71. Also, the result in data set [3] was inactive. The compound also displayed a median lethal dose (LD50) in data set [4] of 361 µmol/kg. Moreover, the AD in data set [6] was determined as 196 mM. The pLD50 in data set [7] came out at 3.44.

In the case of `CCN(CC)CC(=O)NCc1ccccc1-c1ccccc1.Cl`, the lipophilicity (logP) in [1] turned out to be 3.2; in data set [5] it was 3.74. The pAD in data set [2] came out at 1.82. For the same compound, the result in data set [3] was inactive. In data set [4], this compound gave an LD50 of 128 µmol/kg. The compound further showed an Increase in data set [10] of 20.5%. The same compound had an AD in data set [6] of 34.5 mM. Further, in [7], the pLD50 is on record as 3.89.

Consider `CCN(CC)CC(=O)NC1CC(c2ccccc2)c2ccccc21.Cl` (stereo not given), for which the logP is 4.153 in data set [1] and 4.41 in data set [5]. Moreover, the pAD in data set [2] was 1.55. Further, the outcome in [3] was inactive. This compound registered an LD50 in data set [4] of 164 µmol/kg. In data set [6], this compound yielded an AD of 55.8 mM. This compound yielded a pLD50 in [7] of 3.78.

In [8], `Cl.O=C(CN1CCOCC1)NCc1ccccc1` registered a pKa of 4.98. Moreover, in data set [9], the logD came to 0.67. For the same compound, the values for the lipophilicity (logP) in data set [1] and in data set [5] were -1.132 and 0.672, respectively. For the same compound, in [2], the pAD is on record as 0.73. In addition, the outcome in data set [3] was inactive. The compound also showed an LD50 in [4] of 1720 µmol/kg. For the same compound, the AD in data set [6] came to 185 mM. Further, the pLD50 in data set [7] was determined as 2.77.

`CCCN(CCC)CC(=O)NC1c2ccccc2-c2ccccc21.Cl` showed a pKa in [8] of 7.28. In addition, in data set [9], the logD worked out at 4.37. Besides, the logP in data set [1] came to 4.44; in data set [5], 4.61. Moreover, the pAD in data set [2] was 1.68. Moreover, in data set [3], the outcome was inactive. In addition, in [6], the AD came to 20.9 mM.

Take `CCCCN(CCCC)CC(=O)NCc1ccccc1.Cl`: the log partition coefficient (logP) was 3.791 in [1] and 4.16 in data set [5]. Further, the pAD in [2] is 1.8. Moreover, the result in data set [3] was inactive. Moreover, the LD50 in data set [4] is 116 µmol/kg. For the same compound, the Increase in [10] is recorded as 33.2%. In addition, the AD in [6] turned out to be 16 mM. In data set [7], this compound had a pLD50 of 3.93.

`CN(C)CC(=O)NCc1ccccc1.Cl` yielded a pKa in data set [8] of 7.62. The logD in [9] came to 0.681. The logP in data set [1] was -0.453; in data set [5], 1.11. In addition, the outcome in data set [3] was inactive. The LD50 in data set [4] was 735 µmol/kg. The AD result in data set [11] is listed as “Irritant”. The pLD50 in data set [7] was determined as 3.13.

Turning to `CCN(CC)CC(=O)NC1c2ccccc2-c2ccccc21.Cl`, the pKa in [8] is 7.98. The logD in data set [9] is 2.96. For the same compound, the values for the logP in data set [1] and in data set [5] were 3.067 and 3.64, respectively. Moreover, in [2], the pAD is listed as 1.82. The outcome in data set [3] was inactive. Moreover, the LD50 in [4] is 146 µmol/kg. In data set [6], the AD is 15.1 mM. The compound further showed a pLD50 in [7] of 3.83.

For the compound `CCN(CC)CC(=O)NC(c1ccccc1)c1ccccc1.Cl`, the logP in [1] turned out to be 3.2; in data set [5], 3.74. Further, the pAD in data set [2] came to 1.82. The outcome in [3] was inactive. The LD50 in data set [4] turned out to be 212 µmol/kg. In [12], this compound registered an Increase of 27.8%. In data set [6], the AD is 15 mM. In data set [7], this compound displayed a pLD50 of 3.67.

In the case of `CCCN(CCC)CC(=O)NC1CCc2ccccc21.Cl` (stereo not given), the logP was 3.277 in [1] and 3.79 in [5]. In data set [2], this compound registered a pAD of 1.89. For the same compound, in data set [3], the result was inactive. The LD50 in data set [4] was 145 µmol/kg. For the same compound, the AD in [6] came out at 12.8 mM. The pLD50 in data set [7] is recorded as 3.84.

Consider `CCN(CC)CC(=O)NCc1ccccc1.Cl`, for which, in [8], the pKa amounted to 8.07. Further, the logD in data set [9] is 1.39. The results for the log partition coefficient (logP) in data set [1] and in data set [5] were 1.02 and 2.14, respectively. The compound further came in with a pAD in data set [2] of 0.93. In data set [3], the result was inactive. Also, in data set [4], the LD50 was 376 µmol/kg. The Increase in data set [12] is on record as 25%. The compound further gave an AD in data set [6] of 117 mM. The compound also showed a pLD50 in data set [7] of 3.42.

The compound `CCN(CC)CC(=O)NC1CCc2ccccc21.Cl` (stereo not given) registered a pKa in data set [8] of 8.19. Moreover, the logD in data set [9] turned out to be 1.88. The results for the logP in data set [1] and in data set [5] were 1.645 and 2.74, respectively. The same compound came in with a pAD in data set [2] of 1.45. Moreover, in data set [3], the result was inactive. In data set [4], this compound displayed an LD50 of 238 µmol/kg. The AD in data set [6] worked out at 27.9 mM. In addition, the pLD50 in [7] is on record as 3.62.

In [8], `Cl.O=C(CN1CCCCC1)NCc1ccccc1` gave a pKa of 7.71. Besides, the logD in data set [9] was determined as 1.78. Further, the logP in [1] was 1.198; in data set [5] it was 2.27. Also, in data set [2], the pAD came out at 0.73. The result in data set [3] was inactive. The same compound came in with an LD50 in [4] of 245 µmol/kg. In data set [6], the AD amounted to 186 mM. For the same compound, the pLD50 in data set [7] is recorded as 3.61.

Consider `CCN(CC)CCOC(=O)c1ccc(N)cc1.Cl` [PROCAINE HYDROCHLORIDE], for which, in data set [3], the outcome was inactive. The compound further gave an LD50 in data set [4] of 169 µmol/kg. In data set [6], this compound returned an AD of 36.7 mM.

Turning to `CCCN(CCC)CC(=O)NCc1ccccc1.Cl`, the logP was 2.386 in [1] and 3.11 in data set [5]. This compound also displayed a pAD in data set [2] of 1.75. Besides, in [3], the outcome was inactive. The same compound came in with an LD50 in [4] of 254 µmol/kg. In [6], this compound gave an AD of 17.5 mM. In data set [7], this compound had a pLD50 of 3.59.
